In data set [1] the target is HSP60/HSP10 (Homo sapiens, UniProt P10809). Briefly: Inhibition of human HSP60 expressed in Escherichia coli Rosetta 2(DE3)/human HSP10 expressed in Escherichia coli Rosetta 2(DE3) pLysS cells assessed as reduction in HSP60/HSP10-mediated denatured pig heart mitochondrial MDH refolding by measuring MDH enzyme activity using sodium mesoxalate as substrate after 40 to 60 mins by spectrometric analysis.

Data set [2] has as its target T1, Phosphotyrosine protein phosphatase (Mycobacterium tuberculosis, UniProt A0A045ISB3).
T1 sequence (A0A045ISB3 whole entry): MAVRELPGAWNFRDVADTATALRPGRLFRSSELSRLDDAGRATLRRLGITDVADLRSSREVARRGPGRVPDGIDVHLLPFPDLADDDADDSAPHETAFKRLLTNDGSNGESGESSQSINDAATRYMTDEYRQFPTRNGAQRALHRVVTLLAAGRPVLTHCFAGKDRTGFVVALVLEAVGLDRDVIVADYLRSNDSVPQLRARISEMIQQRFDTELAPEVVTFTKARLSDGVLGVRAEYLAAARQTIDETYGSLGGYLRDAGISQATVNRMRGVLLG
Description: Inhibition of Mycobacterium tuberculosis His-tagged PtpB expressed in Escherichia coli Rosetta 2 (DE3) using pNPP as substrate after 30 mins by spectrophotometric method.

Data set [3] deals with T2, Tyrosine-protein phosphatase non-receptor type 5 (Homo sapiens, UniProt P54829).
T2 sequence (P54829 whole entry): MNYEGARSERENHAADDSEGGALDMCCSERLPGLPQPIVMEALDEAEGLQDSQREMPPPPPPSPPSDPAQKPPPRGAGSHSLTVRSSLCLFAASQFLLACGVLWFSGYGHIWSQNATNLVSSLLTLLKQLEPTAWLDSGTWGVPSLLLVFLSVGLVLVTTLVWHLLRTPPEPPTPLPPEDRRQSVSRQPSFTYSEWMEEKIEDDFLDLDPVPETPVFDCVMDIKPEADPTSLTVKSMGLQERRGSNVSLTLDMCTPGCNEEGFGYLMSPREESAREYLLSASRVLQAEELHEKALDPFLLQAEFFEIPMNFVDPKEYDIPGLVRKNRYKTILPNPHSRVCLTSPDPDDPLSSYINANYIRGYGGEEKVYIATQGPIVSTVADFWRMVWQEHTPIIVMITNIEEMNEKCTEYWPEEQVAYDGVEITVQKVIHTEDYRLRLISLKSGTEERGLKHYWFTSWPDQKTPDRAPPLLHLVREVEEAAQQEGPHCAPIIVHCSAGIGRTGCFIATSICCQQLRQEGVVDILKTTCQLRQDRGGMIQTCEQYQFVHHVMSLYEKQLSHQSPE
Description: Inhibition of human PTPN5 expressed in Escherichia coli Rosetta 2 (DE3) using pNPP as substrate after 45 mins by spectrophotometric method.

Data set [4] can be described thus: Selectivity ratio of IC50 for inhibition of human HSP60 expressed in Escherichia coli Rosetta 2(DE3)/human HSP10 expressed in Rosetta 2(DE3) pLysS cells to IC50 for inhibition of Escherichia coli GroEL expressed in Escherichia coli DH5alpha/Escherichia coli GroES expressed in Escherichia coli BL21 (DE3). The gist of the method: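 Ratio of IC50s from two analogous chaperonin-mediated refolding assays: human HSP60/10 and E. coli GroEL/ES each refold denatured malate dehydrogenase (dMDH). Refolding is followed through the recovered MDH enzymatic activity in a coupled read-out. IC50s come from dose-response testing. GroEL subunits are at 700 nM in the GroEL/ES assay.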

The target of data set [5] is T3, E. coli GroEL/ES (Escherichia coli, UniProt P0A6F5). Description: Inhibition of Escherichia coli GroEL expressed in Escherichia coliDH5alpha/Escherichia coli GroES expressed in Escherichia coli BL21 (DE3) assessed as reduction in GroEL/GroES-mediated denatured pig heart mitochondrial MDH refolding by measuring MDH enzyme activity using sodium mesoxalate as substrate after 20 to 40 mins by spectrometric analysis.

Data set [6] has as its system Mycobacterium tuberculosis. Description: Antitubercular activity against Mycobacterium tuberculosis H37Rv after 5 days. The class given is functional, organism-based. The settings on record: 120 h.
A short description of data set [7]: Selectivity index, ratio of IC50 for human PTPN1 to IC50 for Mycobacterium tuberculosis PtpB.
Data set [8] has as its system Mycobacterium tuberculosis. Briefly: Antitubercular activity against Mycobacterium tuberculosis H37Rv after 5 days at 200 uM relative to control. The class given is functional. The settings on record: 120 h. In short, it runs like this:
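M. tuberculosis grown in liquid culture with compound at a fixed 200 μM for 5 days. Growth inhibition expressed as percent of control.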

In data set [9] the target is T4, Tyrosine-protein phosphatase non-receptor type 1 (Homo sapiens, UniProt P18031).
T4 sequence (P18031 whole entry): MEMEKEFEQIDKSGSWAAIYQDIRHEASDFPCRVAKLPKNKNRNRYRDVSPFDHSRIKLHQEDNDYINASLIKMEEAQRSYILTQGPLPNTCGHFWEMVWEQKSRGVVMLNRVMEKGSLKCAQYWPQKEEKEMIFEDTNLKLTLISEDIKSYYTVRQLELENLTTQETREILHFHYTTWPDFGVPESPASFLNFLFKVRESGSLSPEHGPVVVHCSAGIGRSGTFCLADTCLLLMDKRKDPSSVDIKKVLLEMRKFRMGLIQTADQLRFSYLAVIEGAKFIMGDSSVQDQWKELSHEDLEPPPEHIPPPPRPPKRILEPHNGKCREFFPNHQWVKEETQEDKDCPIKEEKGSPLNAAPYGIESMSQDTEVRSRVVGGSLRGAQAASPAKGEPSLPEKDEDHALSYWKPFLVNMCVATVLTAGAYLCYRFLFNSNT
Description: Inhibition of human PTPN1 expressed in Escherichia coli Rosetta 2 (DE3) using pNPP as substrate after 45 mins by spectrophotometric method.

Data set [10] concerns the target T5, Tyrosine-protein phosphatase non-receptor type 2 (Homo sapiens, UniProt P17706).
T5 sequence (P17706 whole entry): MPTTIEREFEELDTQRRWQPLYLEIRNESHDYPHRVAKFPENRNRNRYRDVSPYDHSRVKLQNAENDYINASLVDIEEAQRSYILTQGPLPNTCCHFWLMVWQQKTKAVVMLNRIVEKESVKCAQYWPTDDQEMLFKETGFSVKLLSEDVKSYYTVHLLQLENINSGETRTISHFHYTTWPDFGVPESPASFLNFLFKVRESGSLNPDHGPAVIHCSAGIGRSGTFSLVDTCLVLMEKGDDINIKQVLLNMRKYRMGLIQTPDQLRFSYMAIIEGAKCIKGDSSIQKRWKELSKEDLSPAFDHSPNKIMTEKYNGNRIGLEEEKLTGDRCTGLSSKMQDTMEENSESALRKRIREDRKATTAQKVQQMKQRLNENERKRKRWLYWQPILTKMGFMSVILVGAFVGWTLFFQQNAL
Description: Inhibition of human PTPN2 expressed in Escherichia coli Rosetta 2 (DE3) using pNPP as substrate after 45 mins by spectrophotometric method.

The target of data set [11] is T3, E. coli GroEL/ES. Description: Inhibition of Escherichia coli GroEL expressed in Escherichia coli DH5alpha/Escherichia coli GroES expressed in Escherichia coli BL21 (DE3) assessed as reduction in GroEL/GroES-mediated denatured rhodanese refolding by measuring rhodanese enzyme activity after 45 mins by Fe(SCN)3 dye based spectrometric analysis.
Data set [12] in a line: Inhibition of refolded rhodanese (unknown origin) preincubated with Escherichia coli GroEL/GroES for 60 mins by measuring rhodanese enzyme activity followed by compound addition by Fe(SCN)3 dye based spectrometric analysis. Further details: species or system Homo sapiens.
Data set [13] can be described thus: Cytotoxicity against human THLE3 cells assessed as reduction in cell viability after 48 hrs by Alamar blue assay. The class given is cell-based. In short, it runs like this: (§1)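 Alamar Blue viability read-out. Human liver (THLE-3) and kidney (HEK 293) cells incubated with compound for 48 h. Tested in dose-response to derive CC50.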
A general note: Alamar Blue is a resazurin reagent that responds to reducing activity.

Data set [14] addresses T6, Malate dehydrogenase, mitochondrial (Sus scrofa, UniProt P00346).
T6 sequence (P00346 whole entry): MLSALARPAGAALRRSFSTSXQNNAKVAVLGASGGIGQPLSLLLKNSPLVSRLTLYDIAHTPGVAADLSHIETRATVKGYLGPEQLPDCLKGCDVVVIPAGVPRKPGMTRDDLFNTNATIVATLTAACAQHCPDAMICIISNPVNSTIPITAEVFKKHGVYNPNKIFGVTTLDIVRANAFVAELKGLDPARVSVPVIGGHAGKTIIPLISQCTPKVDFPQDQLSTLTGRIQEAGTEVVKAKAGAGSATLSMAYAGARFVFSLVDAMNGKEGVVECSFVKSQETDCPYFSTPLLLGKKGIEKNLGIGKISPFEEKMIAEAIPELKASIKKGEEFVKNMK
Description: Inhibition of refolded pig heart mitochondrial MDH preincubated with Escherichia coli GroEL/GroES for 45 mins using sodium mesoxalate as substrate followed by compound addition and measured after 20 to 30 mins by spectrometric analysis.

Data set [15] in a line: Cytotoxicity against human HEK293 cells assessed as reduction in cell viability after 48 hrs by Alamar blue assay. The class given is cell-based. In short, it runs like this: as §1

What is called IC50 is the concentration needed to halve the response being measured. One may read the EC50 as the concentration giving half of the maximal effect. For orientation: inhibition means the percentage by which the read-out fell short of the control. A higher inhibition goes with a strong effect. The term CC50 denotes the concentration giving 50% cytotoxicity.

HSP60/HSP10, sequence (P10809 whole entry): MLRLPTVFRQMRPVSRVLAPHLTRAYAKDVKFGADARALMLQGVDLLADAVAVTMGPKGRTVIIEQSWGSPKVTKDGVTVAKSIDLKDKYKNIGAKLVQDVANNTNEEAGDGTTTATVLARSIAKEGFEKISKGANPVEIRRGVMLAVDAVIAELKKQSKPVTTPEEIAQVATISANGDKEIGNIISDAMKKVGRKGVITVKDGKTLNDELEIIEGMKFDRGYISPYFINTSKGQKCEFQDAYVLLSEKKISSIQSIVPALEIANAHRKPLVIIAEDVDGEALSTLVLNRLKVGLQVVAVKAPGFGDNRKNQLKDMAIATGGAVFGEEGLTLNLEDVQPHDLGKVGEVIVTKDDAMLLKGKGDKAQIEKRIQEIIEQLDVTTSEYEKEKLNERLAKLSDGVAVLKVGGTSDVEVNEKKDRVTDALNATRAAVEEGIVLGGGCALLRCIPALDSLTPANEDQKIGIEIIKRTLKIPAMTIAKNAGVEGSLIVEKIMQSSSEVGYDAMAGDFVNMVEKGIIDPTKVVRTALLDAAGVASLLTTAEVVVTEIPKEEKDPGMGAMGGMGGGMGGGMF
HSP60/HSP10, sequence (P61604 whole entry, further chain): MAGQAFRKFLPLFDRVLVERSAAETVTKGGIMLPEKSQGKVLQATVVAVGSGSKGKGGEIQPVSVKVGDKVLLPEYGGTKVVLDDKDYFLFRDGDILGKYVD
T3 sequence (P0A6F5 whole entry, looked up): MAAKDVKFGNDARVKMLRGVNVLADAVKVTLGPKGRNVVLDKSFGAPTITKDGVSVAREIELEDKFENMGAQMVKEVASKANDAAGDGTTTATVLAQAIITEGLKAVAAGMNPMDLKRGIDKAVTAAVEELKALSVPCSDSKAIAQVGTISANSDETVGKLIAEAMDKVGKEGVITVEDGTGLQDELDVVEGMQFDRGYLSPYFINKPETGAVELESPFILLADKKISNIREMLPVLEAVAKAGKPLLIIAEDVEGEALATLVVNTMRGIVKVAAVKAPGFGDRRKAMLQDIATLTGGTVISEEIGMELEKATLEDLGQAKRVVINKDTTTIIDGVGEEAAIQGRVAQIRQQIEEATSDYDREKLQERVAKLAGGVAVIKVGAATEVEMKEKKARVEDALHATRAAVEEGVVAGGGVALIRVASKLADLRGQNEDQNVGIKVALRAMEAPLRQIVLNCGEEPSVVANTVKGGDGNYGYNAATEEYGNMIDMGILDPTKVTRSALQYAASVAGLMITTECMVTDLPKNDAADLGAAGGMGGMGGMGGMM

On to `CS(=O)(=O)Nc1ccc(-c2nc3cc(NS(=O)(=O)c4ccc(Cl)s4)ccc3o2)cc1`, for which the IC50 turned out to be 43 µM in [1]; 37 µM in [2]; 52 µM in data set [3]; 14 µM in data set [5]; 52 µM in data set [9]; 95 µM in data set [10]. In addition, the results for the Ratio IC50 in data set [4] and in data set [7] were 3.1 and 1.4, respectively. The EC50 in [6] was found to be 66 µM. For the same compound, the inhibition at 200 µM in data set [8] amounted to 74%.
`O=S(=O)(Nc1ccc(-c2nc3cc(NS(=O)(=O)c4ccccc4)ccc3o2)cc1)c1ccccc1`: the IC50 in [1] is 80 µM; in [2] it was 18 µM; in data set [3] it was 23 µM; in [5], 4 µM; in data set [9] it was 24 µM; in data set [10], 29 to 31 µM. The Ratio IC50 is 20 in [4] and 1.3 in data set [7]. This compound gave an EC50 in data set [6] of 28 µM. Also, the inhibition at 200 µM in [8] amounted to 76%.
`O=S(=O)(Nc1ccc(-c2nc3cc(NS(=O)(=O)c4ccc(F)cc4)ccc3o2)cc1)c1ccc(F)cc1`: the IC50 in data set [1] was 67 µM; in data set [2] it was 18 µM; in [3], 23 µM; in [5] it was 3.3 µM; in data set [9], 27 µM; in data set [10] it was 28 µM. Also, the values for the Ratio IC50 in data set [4] and in data set [7] were 20 and 1.3, respectively. In data set [6], the EC50 was 66 µM. The inhibition at 200 µM in [8] was 48%.
Regarding `O=S(=O)(Nc1ccc(-c2nc3cc(NS(=O)(=O)c4cccc(O)c4)ccc3o2)cc1)c1cccc(O)c1`, the IC50 in data set [1] was 17 µM; in [2], 1.5 µM; in [3] it was 47 µM; in data set [5], 0.97 µM; in data set [9], 38 µM; in data set [10], 84 µM. Also, the Ratio IC50 in data set [4] is 18; in [7] it was 25. In data set [6], this compound registered an EC50 of 84 µM. The same compound gave an inhibition at 200 µM in data set [8] of 80%.
As to `O=S(=O)(Nc1ccc(-c2nc3cc(NS(=O)(=O)c4ccccc4F)ccc3o2)cc1)c1ccccc1F`, the IC50 was 57 µM in [1]; 16 µM in data set [2]; 26 µM in [3]; 20 µM in [5]; 36 µM in data set [9]; 31 µM in data set [10]. Further, the Ratio IC50 was 2.9 in data set [4] and 1.6 in [7]. Besides, the EC50 in [6] came out at 45 µM. Also, testing at 200 µM in data set [8] gave an inhibition of 54%.
With `O=S(=O)(Nc1ccc(-c2nc3cc(NS(=O)(=O)c4ccccc4O)ccc3o2)cc1)c1ccccc1O`, the IC50 is 18 µM in data set [1]; 2.3 µM in data set [2]; 25 µM in data set [3]; 7.7 µM in [5]; 23 µM in data set [9]; 39 µM in data set [10]. Besides, the Ratio IC50 worked out at 2.3 in data set [4] and 10 in data set [7]. Besides, the half-maximal effective concentration (EC50) in data set [6] amounted to 63 µM. This compound also gave an inhibition at 200 µM in data set [8] of 79%.
With `NCc1ccc(S(=O)(=O)Nc2ccc(-c3nc4cc(NS(=O)(=O)c5ccc(Cl)s5)ccc4o3)cc2)cc1`, the IC50 in data set [1] came to 48 µM; in [2], 9.1 µM; in data set [3], 75 µM; in [9], 56 µM; in data set [10], 91 µM. Also, the Ratio IC50 in [4] was 37; in [7], 6.2. Also, a half-maximal response in [6] (EC50) required 26 µM. Besides, 200 µM produced 94% inhibition in data set [8].
As for `O=S(=O)(Nc1ccc2oc(-c3ccccc3)nc2c1)c1ccccc1`, the IC50 in [11] was 190 µM; in [1] it was over 100 µM; in [2], 87 µM; in [12], over 100 µM; in [3], 42 µM; in data set [5], over 100 µM. The IC50 was 77 µM in data set [9], 64 µM in data set [10] and over 63 µM in data set [14]. Moreover, the CC50 at 48 h worked out at 33 µM in [13] and 46 µM in [15]. This compound also returned an EC50 in data set [6] of 105 µM. In [8], this compound registered an inhibition at 200 µM of 76%.
Take `CCc1ccc(S(=O)(=O)Nc2ccc(-c3nc4ccccc4o3)cc2)cc1`: the IC50 in [11] was 172 µM; in data set [1] it was over 100 µM; in data set [2], 46 µM; in data set [12], over 100 µM; in data set [3] it was 31 µM; in [5] it was 91 µM. Moreover, the IC50 was 37 µM in data set [9], 36 µM in data set [10] and over 63 µM in data set [14]. For the same compound, the CC50 at 48 h in [13] was 77 µM; in data set [15], 82 µM. In [6], this compound displayed an EC50 of 153 µM. Further, the inhibition at 200 µM in [8] was found to be 82%.

The values are drawn from ChEMBL document CHEMBL4387722.
